Experimental data reported in ChEMBL document CHEMBL1142454, “Synthesis and evaluation of novel 4-amino-4,6-androstadiene-3,17-dione: an analog of formestane” (2008).

Test system: UACC-257
Experiment: Antitumor activity against human UACC-257 cells assessed as reduction of cell growth at 10 uM after 48 hrs by SRB assay
Type: functional
Parameters: scale not given: the % may be the effect or the level left
In short: (§1)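 NCI-60 one-dose primary screen at 10^-5 M final. Cells grown in RPMI 1640 with 5% FBS and 2 mM L-glutamine, plated at 5000–40,000 cells/well and preincubated 24 h at 37 °C, 5% CO2. Drug stocks in DMSO, diluted in medium with gentamicin. Exposure 48 h, then fixed in situ with TCA (10% final) for 60 min at 4 °C. Stained with 0.4% SRB in 1% acetic acid, bound dye solubilized in 10 mM trizma base, absorbance read at 515 nm. Reported as mean growth percent; negative values indicate cell kill.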
For CCOC1=C2CC[C@@H]3[C@H](CC[C@]4(C)C(=O)CC[C@@H]34)[C@@]2(C)CCC1=O, the Activity was 117.1%.

Test system: SK-MEL-5
Experiment: Antitumor activity against human SK-MEL-5 cells assessed as reduction of cell growth at 10 uM after 48 hrs by SRB assay
Type: functional
Parameters: scale not given: the % may be the effect or the level left
In short: (§2)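 NCI 60-cell-line primary screen, single dose 10^-5 M (final). Cells grown in RPMI 1640 with 5% FBS and 2 mM L-glutamine, seeded at 5000–40,000 cells/well and preincubated 24 h at 37 °C, 5% CO2. Compound is dissolved in DMSO, diluted in medium with gentamicin, and exposed 48 h. Cells are fixed with 10% TCA (final) and stained with 0.4% SRB; absorbance is read at 515 nm. Readout is growth percentage.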
CCOC1=C2CC[C@@H]3[C@H](CC[C@]4(C)C(=O)CC[C@@H]34)[C@@]2(C)CCC1=O gave an Activity of 99.39%.

Test system: SK-MEL-2
Experiment: Antitumor activity against human SK-MEL-2 cells assessed as reduction of cell growth at 10 uM after 48 hrs by SRB assay
Type: functional
Parameters: scale not given: the % may be the effect or the level left
In short: as §2
For CCOC1=C2CC[C@@H]3[C@H](CC[C@]4(C)C(=O)CC[C@@H]34)[C@@]2(C)CCC1=O, the Activity was 94.48%.

Test system: Malme-3M
Experiment: Antitumor activity against human MALME-3M cells assessed as reduction of cell growth at 10 uM after 48 hrs by SRB assay
Type: functional
Parameters: scale not given: the % may be the effect or the level left
In short: as §2
Work on CCOC1=C2CC[C@@H]3[C@H](CC[C@]4(C)C(=O)CC[C@@H]34)[C@@]2(C)CCC1=O yielded an Activity of 87.47%.

Test system: M14
Experiment: Antitumor activity against human M14 cells assessed as reduction of cell growth at 10 uM after 48 hrs by SRB assay
Type: functional
Parameters: scale not given: the % may be the effect or the level left
In short: as §2
CCOC1=C2CC[C@@H]3[C@H](CC[C@]4(C)C(=O)CC[C@@H]34)[C@@]2(C)CCC1=O gave an Activity of 103.8%.

Test system: LOX IMVI
Experiment: Antitumor activity against human LOXIMVI cells assessed as reduction of cell growth at 10 uM after 48 hrs by SRB assay
Type: functional
Parameters: scale not given: the % may be the effect or the level left
In short: as §2
CCOC1=C2CC[C@@H]3[C@H](CC[C@]4(C)C(=O)CC[C@@H]34)[C@@]2(C)CCC1=O gave an Activity of 100.3%.

Test system: RXF 393
Experiment: Antitumor activity against human RXF 393 cells assessed as reduction of cell growth at 10 uM after 48 hrs by SRB assay
Type: functional
Parameters: scale not given: the % may be the effect or the level left
In short: as §2
Work on CCOC1=C2CC[C@@H]3[C@H](CC[C@]4(C)C(=O)CC[C@@H]34)[C@@]2(C)CCC1=O yielded an Activity of 117.9%.

Test system: CAKI-1
Experiment: Antitumor activity against human Caki-1 cells assessed as reduction of cell growth at 10 uM after 48 hrs by SRB assay
Type: functional
Parameters: scale not given: the % may be the effect or the level left
In short: as §2
CCOC1=C2CC[C@@H]3[C@H](CC[C@]4(C)C(=O)CC[C@@H]34)[C@@]2(C)CCC1=O gave an Activity of 115.2%.

Test system: ACHN
Experiment: Antitumor activity against human ACHN cells assessed as reduction of cell growth at 10 uM after 48 hrs by SRB assay
Type: functional
Parameters: scale not given: the % may be the effect or the level left
In short: as §2
Work on CCOC1=C2CC[C@@H]3[C@H](CC[C@]4(C)C(=O)CC[C@@H]34)[C@@]2(C)CCC1=O yielded an Activity of 105.1%.

Test system: A498
Experiment: Antitumor activity against human A-498 cells assessed as reduction of cell growth at 10 uM after 48 hrs by SRB assay
Type: functional
Parameters: scale not given: the % may be the effect or the level left
In short: as §2
CCOC1=C2CC[C@@H]3[C@H](CC[C@]4(C)C(=O)CC[C@@H]34)[C@@]2(C)CCC1=O showed an Activity of 105.6%.

Test system: not listed separately
Experiment: Antitumor activity against human 786-O cells assessed as reduction of cell growth at 10 uM after 48 hrs by SRB assay
Type: functional, 786-0
Parameters: scale not given: the % may be the effect or the level left
In short: as §2
Molecule CCOC1=C2CC[C@@H]3[C@H](CC[C@]4(C)C(=O)CC[C@@H]34)[C@@]2(C)CCC1=O has an Activity of 103.4%.

Test system: SR
Experiment: Antitumor activity against human SR cells assessed as reduction of cell growth at 10 uM after 48 hrs by SRB assay
Type: functional
Parameters: scale not given: the % may be the effect or the level left
In short: as §1
With CCOC1=C2CC[C@@H]3[C@H](CC[C@]4(C)C(=O)CC[C@@H]34)[C@@]2(C)CCC1=O the Activity was 104.9%.

Test system: MOLT-4
Experiment: Antitumor activity against human MOLT-4 cells assessed as reduction of cell growth at 10 uM after 48 hrs by SRB assay
Type: functional
Parameters: scale not given: the % may be the effect or the level left
In short: as §2
With CCOC1=C2CC[C@@H]3[C@H](CC[C@]4(C)C(=O)CC[C@@H]34)[C@@]2(C)CCC1=O the Activity was 98.59%.

Test system: K562
Experiment: Antitumor activity against human K-562 cells assessed as reduction of cell growth at 10 uM after 48 hrs by SRB assay
Type: functional
Parameters: scale not given: the % may be the effect or the level left
In short: as §2
CCOC1=C2CC[C@@H]3[C@H](CC[C@]4(C)C(=O)CC[C@@H]34)[C@@]2(C)CCC1=O gave an Activity of 94.09%.

Test system: HL-60(TB)
Experiment: Antitumor activity against human HL-60(TB) cells assessed as reduction of cell growth at 10 uM after 48 hrs by SRB assay
Type: functional
Parameters: scale not given: the % may be the effect or the level left
In short: as §2
CCOC1=C2CC[C@@H]3[C@H](CC[C@]4(C)C(=O)CC[C@@H]34)[C@@]2(C)CCC1=O gave an Activity of 112.2%.

Test system: CCRF-CEM
Experiment: Antitumor activity against human CCRF-CEM cells assessed as reduction of cell growth at 10 uM after 48 hrs by SRB assay
Type: functional
Parameters: scale not given: the % may be the effect or the level left
In short: as §2
Work on CCOC1=C2CC[C@@H]3[C@H](CC[C@]4(C)C(=O)CC[C@@H]34)[C@@]2(C)CCC1=O yielded an Activity of 91.63%.

Test system: SK-OV-3
Experiment: Antitumor activity against human SKOV3 cells assessed as reduction of cell growth at 10 uM after 48 hrs by SRB assay
Type: functional
Parameters: scale not given: the % may be the effect or the level left
In short: as §2
CCOC1=C2CC[C@@H]3[C@H](CC[C@]4(C)C(=O)CC[C@@H]34)[C@@]2(C)CCC1=O gave an Activity of 111.3%.

Test system: OVCAR-5
Experiment: Antitumor activity against human OVCAR5 cells assessed as reduction of cell growth at 10 uM after 48 hrs by SRB assay
Type: functional
Parameters: scale not given: the % may be the effect or the level left
In short: as §2
CCOC1=C2CC[C@@H]3[C@H](CC[C@]4(C)C(=O)CC[C@@H]34)[C@@]2(C)CCC1=O showed an Activity of 101.66%.
